In the library only some 3.3% were active in any assay of this set; here they are far more common.
PRMT1 inh: PRMT1 methyltransferase inhibitors, primary screen, biochemical, fluorescence polarization. Protein arginine N-methyltransferase 1 (Homo sapiens), Q99873. recombinant PRMT1, activity-based probe fluorescence polarization. inhibition, % at 2.79 µM. hit rate 1.3% among 370,000. AID 652257, 2013;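 active = inhibition above about 21% made by adding two undisclosed values, limit read from the data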
Target sequence (Q99873 whole entry, looked up): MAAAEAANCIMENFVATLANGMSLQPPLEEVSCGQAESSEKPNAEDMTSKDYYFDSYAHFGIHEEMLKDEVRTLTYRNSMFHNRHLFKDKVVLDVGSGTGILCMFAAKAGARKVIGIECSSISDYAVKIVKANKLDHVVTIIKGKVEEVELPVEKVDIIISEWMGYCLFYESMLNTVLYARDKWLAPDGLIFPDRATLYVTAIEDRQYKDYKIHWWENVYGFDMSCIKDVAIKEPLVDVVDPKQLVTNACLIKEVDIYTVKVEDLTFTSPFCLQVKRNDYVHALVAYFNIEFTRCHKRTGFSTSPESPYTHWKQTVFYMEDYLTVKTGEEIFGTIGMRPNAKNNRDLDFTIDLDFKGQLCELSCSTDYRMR
SIAE primary: human SIAE inhibitors, primary screen, biochemical, fluorescence polarization, FP-Rh probe, 1536-well HTS | Sialate O-acetylesterase (Homo sapiens), Q9HAT2 | SIAE FP-Rh probe binding | inhibition, % at 9.66 µM | hit rate 0.69% among 370,000 | AID 1053197, 2014;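 active = inhibition above a cutoff: mean of compounds within the control limits plus 3 SD of those, cut at about 17% in these data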
HTRA1 inhibitor: HTRA1 serine protease inhibitors, primary screen, biochemical, fluorescence polarization, HTS. inhibition, % at 5.96 µM. recombinant HTRA1, FP-rhodamine activity-based probe. hit rate 0.5% among 340,000. Q92743; in the data active = inhibition above about 36%
rCAG RNA binder: binders of r(CAG) RNA repeats, primary screen, biochemical, fluorescence. r(CAG) RNA repeat, TO-PRO-1 dye displacement fluorescence. hit rate 1.3% among 370,000. inhibition, % at 3 µM;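 active = inhibition above the plate cutoff, the mean of all test compounds on that plate plus 3 SD, cut at about 35% in these data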;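 note: higher means more dye released from RNA so lower well fluorescence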
ABHD4 inh: ABHD4 inhibitors, primary screen, biochemical, fluorescence polarization, mouse. (Lyso)-N-acylphosphatidylethanolamine lipase (Mus musculus), Q8VD66. inhibition, % at 8.92 µM. purified mABHD4, FP-Rh probe fluorescence polarization. hit rate 0.54% among 370,000. AID 720543, 2013;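 active = inhibition exceeding the mean over every tested compound plus 3 SD, cut at about 30% in these data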
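assay system = mABHD4 protein | compound dosing = single nominal dose of 8.92 µM, 0.89% DMSO final | read-out basis = percent inhibition of probe binding, normalized to plate controls | schedule = Enzyme–compound pre-incubation 45 min, then probe 60 min, both 25 °C | detection = fluorescence polarization, excitation 525 nm, emission 598 nm, BODIPY TMR filters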
ABHD4 confirm: ABHD4 inhibitors, retest, confirmation, biochemical, fluorescence polarization, mouse | inhibition, % at 8.92 µM | shares compounds with ABHD4 inh | hit rate 55% among 1,800 | purified mABHD4, FP-Rh probe fluorescence polarization;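 active = mean inhibition across replicates above the hit cutoff set in the primary screen, cut at about 30% in these data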
A number is an active result.

What do the screens show for `Cn1cccc1C(=O)N1CCN(S(=O)(=O)c2ccccc2F)CC1`?
PRMT1 inh: inactive; SIAE primary: inactive; rCAG RNA binder: inactive; ABHD4 inh: inactive

Results for CCSC1=N/C(=C\c2ccc(-c3ccccc3[N+](=O)[O-])o2)C(=O)S1 ?
PRMT1 inh: inactive; SIAE primary: inactive; HTRA1 inhibitor: inactive; rCAG RNA binder: inactive; ABHD4 inh: 37; ABHD4 confirm: inactive

Results for CCN(CC)S(=O)(=O)c1ccc(N2CCOCC2)c(NC(=O)c2cccc3c(=O)c(C)c(-c4ccccc4)oc23)c1 ?
PRMT1 inh: inactive; SIAE primary: inactive; HTRA1 inhibitor: inactive; rCAG RNA binder: inactive; ABHD4 inh: 33; ABHD4 confirm: 37

How did CON(C)C(=O)/C=C/c1ccc([B-](F)(F)F)cc1 do in these assays?
PRMT1 inh: inactive; SIAE primary: inactive; HTRA1 inhibitor: inactive; rCAG RNA binder: inactive; ABHD4 inh: 42; ABHD4 confirm: 47

What do the screens show for `O=C(c1cccs1)n1ccc2ccc(-c3ccc4ccn(C(=O)c5cccs5)c4c3)cc21`?
PRMT1 inh: inactive; SIAE primary: inactive; rCAG RNA binder: inactive; ABHD4 inh: inactive

Results for COc1ccc(C2CC(=O)C(c3ccc(C#N)cc3)=CN2Cc2ccccc2)cc1 (stereo not drawn) ?
PRMT1 inh: inactive; SIAE primary: inactive; rCAG RNA binder: inactive; ABHD4 inh: inactive

What do the screens show for `CN(CCN1CCOCC1)Cc1nc(-c2ccccc2)no1`?
PRMT1 inh: inactive; SIAE primary: inactive; HTRA1 inhibitor: inactive; rCAG RNA binder: inactive; ABHD4 inh: inactive

What do the screens show for `CCN(CC)CCn1c(SCC(=O)Nc2cccc(OC)c2)nc2c(sc3ccccc32)c1=O`?
PRMT1 inh: inactive; SIAE primary: inactive; HTRA1 inhibitor: inactive; rCAG RNA binder: inactive; ABHD4 inh: inactive

What do the screens show for `N#Cc1c(NC(=S)NC(=O)c2ccccc2)sc2c1CCC2`?
PRMT1 inh: inactive; SIAE primary: inactive; HTRA1 inhibitor: inactive; rCAG RNA binder: inactive; ABHD4 inh: inactive

How did N#C/C(=C/C1=C(N2CCOCC2)C(=C/c2ccc(Cl)cc2Cl)/CC1)C(=O)Nc1ccccc1F do in these assays?
PRMT1 inh: inactive; SIAE primary: inactive; HTRA1 inhibitor: inactive; rCAG RNA binder: inactive; ABHD4 inh: 40; ABHD4 confirm: inactive

Results for CC1CCN(C(=S)Nc2ccc(F)cc2)CC1 ?
PRMT1 inh: inactive; SIAE primary: inactive; HTRA1 inhibitor: inactive; rCAG RNA binder: inactive; ABHD4 inh: inactive

What do the screens show for `COc1ccc(CCC(=O)Nc2nc3c(s2)CN(C)CC3)cc1OC`?
PRMT1 inh: inactive; SIAE primary: inactive; HTRA1 inhibitor: inactive; rCAG RNA binder: inactive; ABHD4 inh: 89; ABHD4 confirm: inactive

How did O=C(COc1ccccc1)NC1=NCCS1 do in these assays?
PRMT1 inh: inactive; SIAE primary: inactive; HTRA1 inhibitor: inactive; rCAG RNA binder: inactive; ABHD4 inh: inactive

What do the screens show for `CC1CCOC(c2coc3ccccc3c2=O)O1` (stereo not drawn)?
PRMT1 inh: inactive; SIAE primary: inactive; HTRA1 inhibitor: inactive; rCAG RNA binder: inactive; ABHD4 inh: inactive

How did Oc1ccc(NC(=S)Nc2ccc(F)cc2)cc1 do in these assays?
PRMT1 inh: inactive; SIAE primary: inactive; HTRA1 inhibitor: inactive; rCAG RNA binder: inactive; ABHD4 inh: 33; ABHD4 confirm: inactive

What do the screens show for `O=C(N1CCC(C(O)(c2ccccc2)c2ccccc2)CC1)n1ncc(C(O)(c2ccccc2)c2ccccc2)n1`?
PRMT1 inh: inactive; SIAE primary: inactive; ABHD4 inh: 70; ABHD4 confirm: 68

Results for Cc1ccccc1NC(=O)N(C)[C@H]1C[C@H]2c3[nH]c4c(-c5ccc6c(c5)OCO6)cccc4c3CCN2C(=O)[C@H]1[C@H](C)O ?
PRMT1 inh: inactive; SIAE primary: inactive; rCAG RNA binder: inactive; ABHD4 inh: inactive

Source: PubChem (The Scripps Research Institute Molecular Screening Center)
